Experimental data published in ChEMBL document CHEMBL1134337, “Behavioral approach to nondyskinetic dopamine antagonists: identification of seroquel” (J Med Chem, 2001).

What was measured:
[1] = Number of animals showing dyskinesias was determined in haloperidol sensitized 4 cebus monkeys after (po) administration of 40 mg/kg; type: functional
In short: (§1)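 Adult female and male Cebus monkeys sensitized with oral haloperidol 1 mg/kg once per week until dyskinetic reactions occurred. Test drug given orally (2 mL/kg) in 0.5% w/w hydroxypropylmethylcellulose with 0.1% w/w Tween 80 in distilled water, at least 2 weeks between treatments. Two observers watched continuously for 6-7 h, recording reaction type and severity every 30 min. Score is monkeys with dyskinesias/monkeys tested.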

[2] = target: D(2) dopamine receptor (Rattus norvegicus) (UniProt P61169); experiment: Binding affinity at dopamine receptor D2 from rat by spiropiperidone displacement.
Sequence of D(2) dopamine receptor (Rattus norvegicus) (P61169 whole entry): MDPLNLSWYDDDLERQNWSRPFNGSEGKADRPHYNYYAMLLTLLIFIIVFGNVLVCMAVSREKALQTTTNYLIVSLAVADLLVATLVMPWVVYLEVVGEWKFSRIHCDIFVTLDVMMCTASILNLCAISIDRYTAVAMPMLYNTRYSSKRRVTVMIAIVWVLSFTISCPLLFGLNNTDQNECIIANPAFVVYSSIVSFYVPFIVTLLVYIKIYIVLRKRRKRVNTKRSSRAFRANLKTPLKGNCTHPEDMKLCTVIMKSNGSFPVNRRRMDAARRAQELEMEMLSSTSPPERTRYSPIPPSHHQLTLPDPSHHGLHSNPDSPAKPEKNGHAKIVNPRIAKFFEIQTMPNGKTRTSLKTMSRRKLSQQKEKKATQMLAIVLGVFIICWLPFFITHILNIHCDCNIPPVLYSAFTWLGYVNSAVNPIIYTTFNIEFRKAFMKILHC
In short: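 D2 receptor binding was read as % displacement of spiropiperidone, with test compound at 1000 nM unless stated otherwise. IC50 values used at least five concentrations per compound in triplicate. Each value is the mean of two replicate experiments differing by 5% or less.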

[3] = test system: Mus musculus; experiment: Antagonism of apomorphine induced climbing was determined in female swiss -Webster mice after (ip) administration of 20 mg/kg; type: functional
In short: (§2)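 Female Swiss-Webster mice (about 20 g) were fasted about 24 h, then given test compound or vehicle ip or po (N = 20 per group). Vehicle was 0.5% w/w hydroxypropylmethylcellulose with 0.1% w/w Tween 80 in water. After 30 min, mice received apomorphine HCl 1.25 mg/kg sc. At 13 min, each mouse was watched for 1 min; score was mean of highest and lowest rung of 27. Groups were compared with vehicle by Student's t-test.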

[4] = test system: Mus musculus; experiment: Antagonism of apomorphine induced climbing was determined in female swiss -Webster mice after (ip) administration of 40 mg/kg; type: functional; in short: as §2
[5] = test system: Mus musculus; experiment: Antagonism of apomorphine induced climbing was determined in female swiss -Webster mice after (ip) administration of 80 mg/kg; type: functional; in short: as §2
[6] = test system: Mus musculus; experiment: Antagonism of apomorphine induced swimming was determined in female swiss -Webster mice after (ip) administration of 20 mg/kg; type: functional
[7] = test system: Mus musculus; experiment: Antagonism of apomorphine induced swimming was determined in female swiss -Webster mice after (ip) administration of 40 mg/kg; type: functional
[8] = test system: Mus musculus; experiment: Antagonism of apomorphine induced swimming was determined in female swiss -Webster mice after (ip) administration of 80 mg/kg; type: functional
[9] = test system: Mus musculus; experiment: Antagonism of apomorphine induced climbing was determined in female swiss -Wbster mice after (ip) administration of 20 mg/kg; type: functional; in short: as §2
[10] = test system: Mus musculus; experiment: Antagonism of apomorphine induced climbing was determined in female swiss -Wbster mice after (ip) administration of 40 mg/kg; type: functional; in short: as §2
[11] = test system: Mus musculus; experiment: Antagonism of apomorphine induced climbing was determined in female swiss -Wbster mice after (ip) administration of 80 mg/kg; type: functional; in short: as §2
[12] = test system: Mus musculus; experiment: Antagonism of apomorphine induced climbing was determined in female swiss -Wbster mice after (po) administration of 20 mg/kg; type: functional; in short: as §2
[13] = test system: Mus musculus; experiment: Antagonism of apomorphine induced climbing was determined in female swiss -Wbster mice after (po) administration of 40 mg/kg; type: functional; in short: as §2
[14] = test system: Mus musculus; experiment: Antagonism of apomorphine induced climbing was determined in female swiss -Wbster mice after (po) administration of 80 mg/kg; type: functional; in short: as §2
[15] = test system: Mus musculus; experiment: Antagonism of apomorphine induced swimming was determined in female swiss -Wbster mice after (po) administration of 20 mg/kg; type: functional
[16] = test system: Mus musculus; experiment: Antagonism of apomorphine induced swimming was determined in female swiss -Wbster mice after (po) administration of 40 mg/kg; type: functional
[17] = test system: Mus musculus; experiment: Antagonism of apomorphine induced swimming was determined in female swiss -Wbster mice after (po) administration of 80 mg/kg; type: functional
[18] = test system: Mus musculus; experiment: Antagonism of apomorphine induced swimming was determined in female swiss -Wbster mice after (ip) administration of 80 mg/kg; type: functional
[19] = Number of animals showing dyskinesias was determined in haloperidol sensitized 2 cebus monkeys after (po) administration of 20 mg/kg; type: functional; in short: as §1
[20] = Number of animals showing dyskinesias was determined in haloperidol sensitized 2 cebus monkeys after (po) administration of 40 mg/kg; type: functional; in short: as §1
[21] = Number of animals showing dyskinesias was determined in haloperidol sensitized 2 cebus monkeys after (po) administration of 80 mg/kg; type: functional; in short: as §1
[22] = target: D(2) dopamine receptor (Rattus norvegicus, UniProt P61169); experiment: Inhibition of spiropiperidone binding at dopamine receptor D2 of rat.
Sequence of D(2) dopamine receptor (P61169 whole entry): as above

[23] = test system: Mus musculus; experiment: Antagonism of apomorphine induced swimming was determined in female swiss -Wbster mice after (ip) administration of 40 mg/kg; type: functional
[24] = test system: Mus musculus; experiment: Antagonism of apomorphine induced climbing was determined in female swiss -Webster mice after (ip) administration of 10 mg/kg; type: functional; in short: as §2
[25] = test system: Mus musculus; experiment: Antagonism of apomorphine induced climbing was determined in female swiss -Webster mice after (ip) administration of 5 mg/kg; type: functional; in short: as §2
[26] = test system: Mus musculus; experiment: Antagonism of apomorphine induced swimming was determined in female swiss -Webster mice after (ip) administration of 10 mg/kg; type: functional
[27] = test system: Mus musculus; experiment: Antagonism of apomorphine induced swimming was determined in female swiss -Webster mice after (ip) administration of 5 mg/kg; type: functional
[28] = test system: Mus musculus; experiment: Antagonism of apomorphine induced climbing was determined in female swiss -Wbster mice after (ip) administration of 10 mg/kg; type: functional; in short: as §2

Question: Which No of monkeys [1] does the source give for `OCC1COCC(CN2CCN(C3=Nc4ccccc4Sc4ccccc43)CC2)O1` (configuration not stated) here?
Answer: The No of monkeys was 4.

Question: And the % displacement of spiropiperidone [2]?
Answer: Its % displacement of spiropiperidone is 4%.

Question: What about the Activity [3] of the same compound?
Answer: Its Activity is 18.

Question: And the Activity [4]?
Answer: The Activity was 7.

Question: What about the Activity [5] of the same compound?
Answer: Its Activity is 0.

Question: What about the Activity [6] of the same compound?
Answer: The Activity was 0.

Question: And the Activity [7]?
Answer: Its Activity is 8.

Question: What about the Activity [8] of the same compound?
Answer: The Activity was 27.

Question: Which % displacement of spiropiperidone [2] does the source give for `OCCOCCN1CCN(C2=Nc3ccc(O)cc3Cc3ccccc32)CC1` here?
Answer: Its % displacement of spiropiperidone is 25%.

Question: And the Activity [9]?
Answer: The Activity was 21.

Question: What about the Activity [10] of the same compound?
Answer: The Activity was 17.

Question: What about the Activity [11] of the same compound?
Answer: The Activity was 2.

Question: And the Activity [12]?
Answer: The Activity was 24.

Question: And the Activity [13]?
Answer: Its Activity is 17.

Question: What about the Activity [14] of the same compound?
Answer: The Activity was 10.

Question: What about the Activity [15] of the same compound?
Answer: The Activity was 1.

Question: And the Activity [16]?
Answer: Its Activity is 1.

Question: What about the Activity [17] of the same compound?
Answer: Its Activity is 3.

Question: Which results are given for `OCCOCCN1CCN(C2=Nc3cc(O)ccc3Sc3ccccc32)CC1`?
Answer: % displacement of spiropiperidone [2]: 24%; Activity [11]: 24; Activity [18]: 0

Question: With `OCCOCCN1CCN(C2=Nc3ccccc3Cc3sccc32)CC1` as the compound, how does the Activity [4] read?
Answer: The Activity was 21.

Question: What about the Activity [5] of the same compound?
Answer: The Activity was 7.

Question: Which results are given for `OCCOCCN1CCN(C2=Nc3cc(Cl)ccc3Cc3ccccc32)CC1`?
Answer: No of monkeys [19]: 0; No of monkeys [20]: 0; No of monkeys [21]: 0; IC50 [22]: 1000 nM; Activity [9]: 19; Activity [10]: 6; Activity [11]: 2; Activity [13]: 26; Activity [14]: 1; Activity [16]: 1; Activity [17]: 2

Question: What does the source list for `[O-][S+]1c2ccccc2N=C(N2CCN(CCOCCO)CC2)c2ccccc21` (configuration not stated) [SULFOXIDE METABOLITE]?
Answer: Activity [5]: 23; Activity [8]: 0

Question: For `OCCOCCOCCN1CCN(C2=Nc3ccccc3Sc3ccccc32)CC1`, which IC50 [22] is on record?
Answer: Its IC50 is 1390 nM.

Question: And the Activity [3]?
Answer: Its Activity is 20.

Question: And the Activity [4]?
Answer: Its Activity is 14.

Question: And the Activity [5]?
Answer: The Activity was <3.

Question: And the Activity [6]?
Answer: The Activity was 2.

Question: And the Activity [7]?
Answer: Its Activity is <3.

Question: And the Activity [8]?
Answer: Its Activity is <12.

Question: With `COCC(CO)N1CCN(C2=Nc3ccccc3Sc3ccccc32)CC1` (configuration not stated) as the compound, how does the IC50 [22] read?
Answer: Its IC50 is 1640 nM.

Question: What about the Activity [5] of the same compound?
Answer: The Activity was 21.

Question: What about the Activity [8] of the same compound?
Answer: The Activity was 0.

Question: Which results are given for `OCCOCCN1CCN(C2=Nc3cccc(F)c3Sc3ccccc32)CC1`?
Answer: % displacement of spiropiperidone [2]: 0%; Activity [11]: 22; Activity [18]: 0

Question: With `OCCOCCN1CCN(C2=Nc3ccccc3Oc3ccccc32)CC1` as the compound, how does the % displacement of spiropiperidone [2] read?
Answer: Its % displacement of spiropiperidone is 16%.

Question: What about the Activity [10] of the same compound?
Answer: Its Activity is 17.

Question: And the Activity [11]?
Answer: Its Activity is 11.

Question: What about the Activity [23] of the same compound?
Answer: The Activity was 1.

Question: What about the Activity [18] of the same compound?
Answer: Its Activity is 8.

Question: With `c1ccc2c(c1)N=C(N1CCN(CC3CCCO3)CC1)c1ccccc1S2` (configuration not stated) as the compound, how does the No of monkeys [20] read?
Answer: The No of monkeys was 2.

Question: And the IC50 [22]?
Answer: Its IC50 is 417 nM.

Question: And the Activity [24]?
Answer: Its Activity is 9.

Question: And the Activity [3]?
Answer: The Activity was 2.

Question: What about the Activity [4] of the same compound?
Answer: Its Activity is 7.

Question: And the Activity [25]?
Answer: The Activity was 21.

Question: And the Activity [5]?
Answer: Its Activity is 1.

Question: What about the Activity [26] of the same compound?
Answer: Its Activity is 7.

Question: What about the Activity [6] of the same compound?
Answer: Its Activity is 16.

Question: What about the Activity [7] of the same compound?
Answer: Its Activity is 26.

Question: What about the Activity [27] of the same compound?
Answer: The Activity was 1.

Question: What about the Activity [8] of the same compound?
Answer: The Activity was 37.

Question: For `OCCOCCN1CCN(C2=Nc3cc(Cl)ccc3Cc3sccc32)CC1`, which No of monkeys [19] is on record?
Answer: Its No of monkeys is 1.

Question: What about the % displacement of spiropiperidone [2] of the same compound?
Answer: Its % displacement of spiropiperidone is 60%.

Question: What about the Activity [28] of the same compound?
Answer: Its Activity is 20.

Question: What about the Activity [9] of the same compound?
Answer: The Activity was 1.

Question: What about the Activity [10] of the same compound?
Answer: Its Activity is 2.

Question: And the Activity [11]?
Answer: The Activity was 3.
